This is a sample that favours compounds with a hit; in the whole collection about 10% have one here.
WT yeast gro inh = growth inhibition of WT yeast, mitochondrial fusion screen | mitochondrial fusion phenotypic screen, WT strain | AID 1362 | inhibition, % at 10 µM | actives 2.1% (n = 190,000); in the data active = inhibition above about 58%; tested in S. cerevisiae
Diaph act CS = counter-screen for diaphorase-based assays: diaphorase activators and chemical reducers; Diaphorase/resazurin coupled assay, resorufin fluorescence, 16 min; active compounds read high; 1 = vehicle wells, 0 = NADH-free wells; actives 0.005% (n = 190,000); activation factor at 20 µM;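 active = diaphorase activity raised at least twofold by the compound at 20 µM; inactive = activation factor below 2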
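System – purified diaphorase enzyme from Clostridium kluyveri · Input – enzyme 0.07 U/mL final · Also added – final NADH 0.114 mM, resazurin 0.1 mM · Measured by – fluorescence of resorufin, 544 nm excitation, 590 nm emission · Timing – 16 min enzyme reaction, ambient temperature · Measure – resorufin increase flagging diaphorase activators or reducers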
PMI act = increases human mannose-6-phosphate isomerase activity. purified human PMI, coupled resazurin fluorescence, 20 min; active compounds read high; 1 = vehicle control, 0 substrate-free wells. actives 0.005% (n = 190,000). activation factor at 20 µM;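 active = activation factor of 2 or more at 20 µM, relative to plate controls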
Target sequence (P34949 whole entry, looked up): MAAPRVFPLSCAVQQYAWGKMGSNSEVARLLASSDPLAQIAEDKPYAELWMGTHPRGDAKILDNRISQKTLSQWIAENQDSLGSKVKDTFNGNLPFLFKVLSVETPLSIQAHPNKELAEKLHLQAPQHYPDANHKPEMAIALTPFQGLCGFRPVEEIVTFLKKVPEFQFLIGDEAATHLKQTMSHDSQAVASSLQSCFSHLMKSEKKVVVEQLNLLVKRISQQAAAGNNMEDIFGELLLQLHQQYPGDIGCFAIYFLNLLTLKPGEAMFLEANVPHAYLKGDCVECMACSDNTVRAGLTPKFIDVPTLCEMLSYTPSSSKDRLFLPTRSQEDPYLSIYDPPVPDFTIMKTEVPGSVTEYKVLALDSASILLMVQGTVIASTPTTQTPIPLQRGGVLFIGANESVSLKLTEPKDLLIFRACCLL
L major viab = reduces viability of Leishmania major promastigotes; resazurin fluorescence viability; inhibition, % at 10 µM; actives 9% (n = 200,000); in the data active = inhibition above about 50%;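 also: promastigotes grown with compound for 44 hours at 28 °C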
PMI act satM6P = activators of human phosphomannose isomerase at near-saturating mannose 6-phosphate; activation factor at 20 µM; P34949; AID 1216; coupled PMI enzyme assay, resazurin fluorescence, 20 min; active compounds read high; 1 = untreated enzyme, 0 = substrate-free blank; actives 0.34% (n = 190,000);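 active = activation factor of 2 or more at 20 µM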
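Test system: human PMI in coupled enzyme assay; Input: PMI at 15 ng/mL final; Medium: HEPES buffer, pH 7.4; Schedule: 20 min incubation at room temperature; Technique: resorufin fluorescence at Ex 544/Em 590 nm; Compound: 20 µM single dose; Probe or stimulus: Near-saturating mannose-6-phosphate, 1.0 mM.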
Active calls of the source: *.

CN(Cc1ccccc1)C(=O)NC1CCCCC1 was read as WT yeast gro inh 11.9, Diaph act CS 1.1, PMI act 1.1, L major viab 0.4 and PMI act satM6P 1.1.
Screening O=C1CC(c2cccc([N+](=O)[O-])c2)c2ccc3ccccc3c2N1 (centres undefined) returned WT yeast gro inh 54.4, Diaph act CS 0.7, PMI act 0.8, L major viab 30.7 and PMI act satM6P 0.9.
Screening O=C(/C=C/c1ccc(F)cc1)NC(=S)Nc1ccccc1C(=O)NC1CCCCC1 returned WT yeast gro inh 14.0, Diaph act CS 1.1, PMI act 0.9, L major viab 1.5 and PMI act satM6P 1.1.
Cc1c(CN(C)C)c2c(n1Cc1ccccc1)C(=O)c1ccc(Br)cc1-2 was read as WT yeast gro inh 82.2*, Diaph act CS 1, PMI act 0.9, L major viab 48.4 and PMI act satM6P 1.1.
`O=C(Nc1ncc(Cc2cccc(C(F)(F)F)c2)s1)c1ccc(-c2cccc([N+](=O)[O-])c2)o1` gave WT yeast gro inh 37.7, Diaph act CS 0.9, PMI act 0.9, L major viab 91.2* and PMI act satM6P 0.9.
For COc1ccc(NS(=O)(=O)c2ccc(N3CCOCC3)c(NC(=O)c3ccccc3Cl)c2)cc1 the results were WT yeast gro inh -6.3, Diaph act CS 1, PMI act 1, L major viab 97.5* and PMI act satM6P 1.
Cc1cc(-n2c(C)cc(C(=O)CN3C(=O)NC4(CCCC4)C3=O)c2C)no1 was read as WT yeast gro inh -2.6, Diaph act CS 0.8, PMI act 0.9, L major viab 5.3 and PMI act satM6P 1.
COCC(C)OC(=O)C(C#N)c1nc2ccccc2nc1N1CCN(Cc2ccccc2)CC1 (centres undefined) was read as WT yeast gro inh -7.8, Diaph act CS 0.9, PMI act 1.2, L major viab 67.2* and PMI act satM6P 0.8.
For CCCOc1ccc(C2C(C(=O)c3ccco3)=C(O)C(=O)N2CCN2CCOCC2)cc1OC (centres undefined) the results were WT yeast gro inh 58.2*, Diaph act CS 0.9, PMI act 1.1, L major viab -4.1 and PMI act satM6P 1.3.
`COc1cc(OC)c(NS(=O)(=O)c2cc(C(=O)OC(C)C(=O)NC3CC3)c(Cl)cc2Cl)cc1Cl` (centres undefined) gave WT yeast gro inh 7.7, Diaph act CS 0.9, PMI act 1, L major viab 77.9* and PMI act satM6P 0.9.
For CCC1CCCCN1Cc1ccc(CNS(=O)(=O)c2ccc3c(c2)oc(=O)n3C)o1 (centres undefined) the results were WT yeast gro inh -5.6, Diaph act CS 0.9, PMI act 1, L major viab 97.6* and PMI act satM6P 0.9.
For Oc1c(CN2CCCCC2)cc(COCc2ccccc2)c2cccnc12 the results were WT yeast gro inh 1.2, Diaph act CS 0.5, PMI act 0.5, L major viab 100.5* and PMI act satM6P 0.8.
For COc1ccc2c(c1)nc(N)n2Cc1ccccc1 the results were WT yeast gro inh 3.0, Diaph act CS 1.1, PMI act 1.1, L major viab 63.6* and PMI act satM6P 0.9.
`Cc1ccc(C(=O)CC2(O)C(=O)N(C)c3ccccc32)s1` (centres undefined) gave WT yeast gro inh -5.0, Diaph act CS 0.8, PMI act 0.9, L major viab -3.4 and PMI act satM6P 0.9.
`Cc1cccn2c(=O)c3cc(C(N)=S)c(=N)n(CCCOC(C)C)c3nc12` gave WT yeast gro inh -3.7, Diaph act CS 0.6, PMI act 1, L major viab 87.1* and PMI act satM6P 0.9.
Cc1cnn(C(=S)NCCc2ccccc2)c1 was read as WT yeast gro inh 5.4, Diaph act CS 1.1, PMI act 0.9, L major viab -4.0 and PMI act satM6P 0.9.
CO/N=C(/CNC(=O)c1ccc(F)cc1)c1ccc(Cl)cc1 was read as WT yeast gro inh -31.6, Diaph act CS 0.9, PMI act 1, L major viab 4.1 and PMI act satM6P 1.
Screening CC(C)C[C@H](NC(=O)c1nc[nH]c1C(=O)N(C)Cc1ccccc1)C(=O)OC(C)(C)C returned WT yeast gro inh 18.9, Diaph act CS 0.8, PMI act 0.9, L major viab 18.2 and PMI act satM6P 0.9.
CCOC(=O)C1=C(C)NC(C)=C(C(=O)OCC)C1c1cc(N)ccc1OC(F)F was read as WT yeast gro inh -7.8, Diaph act CS 0.9, PMI act 0.9, L major viab 54.7* and PMI act satM6P 1.
Screening C=C(C)COc1ccc(-c2[nH]ncc2Oc2cccc(OC)c2)c(O)c1 returned WT yeast gro inh 1.0, Diaph act CS 0.9, PMI act 1, L major viab 74.0* and PMI act satM6P 1.
CC1CCc2cc(F)ccc2N1C(=O)CCl (centres undefined) was read as WT yeast gro inh -5.1, Diaph act CS 0.9, PMI act 1.2, L major viab 75.0* and PMI act satM6P 1.1.
`Cc1ccc(OCCCN2CCCC2)c(C)c1` gave WT yeast gro inh 5.8, Diaph act CS 0.9, PMI act 1, L major viab 97.1* and PMI act satM6P 1.1.
`CCOC(=O)c1c(-c2ccc(C)o2)csc1NC(=O)COC(=O)c1ccc(NC(N)=O)cc1` gave WT yeast gro inh 3.5, Diaph act CS 0.9, PMI act 0.9, L major viab -7.4 and PMI act satM6P 1.
Screening CC(=O)NCC(=O)N1CCCC(C(=O)c2ccc(-c3ccccc3)c(F)c2)C1 (centres undefined) returned WT yeast gro inh 4.4, Diaph act CS 0.9, PMI act 1, L major viab -7.3 and PMI act satM6P 1.
For COc1ccc(C(C)(C)C)cc1NC(=O)c1ccoc1C the results were WT yeast gro inh 65.0*, Diaph act CS 0.9, PMI act 0.9, L major viab 9.8 and PMI act satM6P 0.9.
`O=C(NCCOC(=O)c1ccc(Cl)c(S(=O)(=O)N2CCCCC2)c1)c1ccncc1` gave WT yeast gro inh 5.8, Diaph act CS 0.9, PMI act 1, L major viab 51.4* and PMI act satM6P 1.
For COc1ccccc1N1C(=O)C2C(c3ccc(F)cc3)NN(C(=O)c3ccc(C)cc3)C2C1=O (centres undefined) the results were WT yeast gro inh -0.9, Diaph act CS 0.9, PMI act 0.9, L major viab 1.4 and PMI act satM6P 0.9.
Cc1[nH]c2ccccc2c1N=Nc1cccc(C(=O)O)c1 was read as WT yeast gro inh -10.8, Diaph act CS 0.9, PMI act 0.9, L major viab 3.4 and PMI act satM6P 1.
`CCc1ccc2c(c1)CCCN2C(=O)c1ccccc1C(=O)O` gave WT yeast gro inh 1.4, Diaph act CS 0.9, PMI act 1, L major viab 99.1* and PMI act satM6P 1.1.
For c1ccc(Nc2ccc(-n3ccnc3)nn2)cc1 the results were WT yeast gro inh -28.1, Diaph act CS 1.1, PMI act 1, L major viab -3.5 and PMI act satM6P 0.9.
For Cc1c(C(=O)C(=O)NCCCn2ccnc2)c2ccccc2n1C the results were WT yeast gro inh -9.3, Diaph act CS 1.1, PMI act 1.1, L major viab 11.1 and PMI act satM6P 1.2.
